Laboratory results: ChEMBL document CHEMBL1136151, “Suzuki cross-coupling approaches to the synthesis of bioactive 3-substituted and 5-substituted-4-methoxy-6-methyl-2-pyrones” (Bioorg Med Chem Lett, 2003)

Assays:
Type in all cases: functional
[1] = tested on: Aspergillus niger; experiment: Percent growth of Aspergillus niger after 7 days of incubation; set-up: concentration or dose not given beside the values
Method in brief: (§1)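 Fungal plate assay: pyrone dissolved in absolute EtOH at 10mg/mL and pipetted 2 cm offset from the centre of the plate containing the organism. EtOH alone served as control. Growth is recorded as percentage of the organism after 72 h and after 7 days of incubation.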

[2] = tested on: Aspergillus niger; experiment: Percent growth of Aspergillus niger after 72 hours of incubation; set-up: concentration or dose not given beside the values; method in brief: as §1
[3] = tested on: Bacillus subtilis; experiment: Antimicrobial activity against Bacillus subtilis was determined after 96 hours of incubation
Method in brief: (§2)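 Disk diffusion: cellulose disks loaded with test compound and placed on bacterial plates, with an EtOH control disk. Incubation 96 h. Read-out is the radius (mm) of the inhibition zone.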

[4] = tested on: Botrytis cinerea; experiment: Percent growth of Botrytis cinerea after 7 days of incubation; set-up: concentration or dose not given beside the values; method in brief: as §1
[5] = tested on: Botrytis cinerea; experiment: Percent growth of Botrytis cinerea after 72 hours of incubation; set-up: concentration or dose not given beside the values; method in brief: as §1
[6] = tested on: Candida albicans; experiment: Antimicrobial activity against Candida albicans was determined after 48 hours of incubation
Method in brief: (§3)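 Disk diffusion on yeast plates: cellulose disks carrying test compound, with an EtOH control. Incubation 48 h. The inhibition zone radius is recorded in mm.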

[7] = tested on: Fusarium oxysporum; experiment: Percent growth of Fusarium oxysporum after 7 days of incubation; set-up: concentration or dose not given beside the values; method in brief: as §1
[8] = tested on: Fusarium oxysporum; experiment: Percent growth of Fusarium oxysporum after 72 hours of incubation; set-up: concentration or dose not given beside the values; method in brief: as §1
[9] = tested on: Escherichia coli; experiment: Antimicrobial activity against Escherichia coli was determined after 96 hours of incubation; method in brief: as §2
[10] = tested on: Globisporangium ultimum; experiment: Percent growth of Pythium ultimum after 7 days of incubation; set-up: concentration or dose not given beside the values; method in brief: as §1
[11] = tested on: Globisporangium ultimum; experiment: Percent growth of Pythium ultimum after 72 hours of incubation; set-up: concentration or dose not given beside the values; method in brief: as §1
[12] = tested on: Schizosaccharomyces pombe; experiment: Antimicrobial activity against Schizosaccharomyces pombe was determined after 48 hours of incubation; method in brief: as §3
[13] = tested on: Saccharomyces cerevisiae; experiment: Antimicrobial activity against Saccharomyces cerevisiae was determined after 48 hours of incubation; method in brief: as §3
[14] = tested on: Thanatephorus cucumeris; experiment: Percent growth of Rhizoctonia solani after 7 days of incubation; set-up: concentration or dose not given beside the values; method in brief: as §1
[15] = tested on: Thanatephorus cucumeris; experiment: Percent growth of Rhizoctonia solani after 72 hours of incubation; set-up: concentration or dose not given beside the values; method in brief: as §1
[16] = tested on: Staphylococcus aureus; experiment: Antimicrobial activity against Staphylococcus aureus was determined after 96 hours of incubation; method in brief: as §2
[17] = tested on: Globisporangium mamillatum; experiment: Percent growth of Pythium mammillatum after 7 days of incubation; set-up: concentration or dose not given beside the values; method in brief: as §1
[18] = tested on: Globisporangium mamillatum; experiment: Percent growth of Pythium mammillatum after 72 hours of incubation; set-up: concentration or dose not given beside the values; method in brief: as §1

COc1ccc(-c2c(OC)cc(C)oc2=O)cc1
Growth [1]: 82% | Growth [2]: 70% | Activity [3]: 0 mm | Growth [4]: 100% | Growth [5]: 62% | Activity [6]: 0 mm | Growth [7]: 60% | Growth [8]: 7% | Activity [9]: 0 mm | Growth [10]: 100% | Growth [11]: 100% | Activity [12]: 0 mm | Activity [13]: 0 mm | Growth [14]: 100% | Growth [15]: 81% | Activity [16]: 0 mm

CCCCC/C=C/c1c(OC)cc(C)oc1=O
Growth [1]: 95% | Growth [2]: 90% | Activity [3]: 20 mm | Growth [4]: 100% | Growth [5]: 53% | Activity [6]: 0 mm | Growth [7]: 56% | Growth [8]: 11% | Activity [9]: 0 mm | Growth [17]: 100% | Growth [18]: 42% | Growth [10]: 75% | Growth [11]: 61% | Activity [12]: 0 mm | Activity [13]: 0 mm | Growth [14]: 100% | Growth [15]: 47% | Activity [16]: 0 mm

COc1cc(C)oc(=O)c1-c1ccc(Cl)cc1
Growth [1]: 95% | Growth [2]: >95% | Activity [3]: 17 mm | Growth [4]: 100% | Growth [5]: 58% | Activity [6]: 0 mm | Growth [7]: 60% | Growth [8]: 8% | Activity [9]: 18 mm | Growth [10]: 100% | Growth [11]: 100% | Activity [12]: 0 mm | Activity [13]: 30 mm | Growth [14]: 100% | Growth [15]: 51% | Activity [16]: 0 mm

CCCCC/C=C/c1cc(C)oc(=O)c1
Growth [1]: 94% | Growth [2]: 89% | Activity [3]: 18 mm | Growth [4]: 100% | Growth [5]: 45% | Activity [6]: 21 mm | Growth [7]: 24% | Growth [8]: 2% | Activity [9]: 18 mm | Growth [17]: 93% | Growth [18]: 31% | Growth [10]: 100% | Growth [11]: 95% | Activity [12]: 34 mm | Activity [13]: 0 mm | Growth [14]: 100% | Growth [15]: 38% | Activity [16]: 17 mm

CCC/C=C/c1c(OC)cc(C)oc1=O
Growth [1]: >95% | Growth [2]: 93% | Activity [3]: 18 mm | Growth [4]: 100% | Growth [5]: 56% | Activity [6]: 0 mm | Growth [7]: 48% | Growth [8]: 8% | Activity [9]: 21 mm | Growth [17]: 100% | Growth [18]: 43% | Growth [10]: 80% | Growth [11]: 67% | Activity [12]: 13 mm | Activity [13]: 0 mm | Growth [14]: 100% | Growth [15]: 44% | Activity [16]: 0 mm

CCCCCC/C=C/c1cc(C)oc(=O)c1
Growth [1]: 94% | Growth [2]: 89% | Activity [3]: 18 mm | Growth [4]: 100% | Growth [5]: 42% | Activity [6]: 20 mm | Growth [7]: 30% | Growth [8]: 5% | Activity [9]: 20 mm | Growth [10]: 100% | Growth [11]: 100% | Activity [12]: 29 mm | Activity [13]: 0 mm | Growth [14]: 100% | Growth [15]: 44% | Activity [16]: 18 mm

CCCC/C=C/c1cc(C)oc(=O)c1
Growth [1]: 95% | Growth [2]: 92% | Activity [3]: 18 mm | Growth [4]: 100% | Growth [5]: 44% | Activity [6]: 24 mm | Growth [7]: 25% | Growth [8]: 2% | Activity [9]: 18 mm | Growth [17]: 100% | Growth [18]: 30% | Growth [10]: 100% | Growth [11]: 96% | Activity [12]: 40 mm | Activity [13]: 0 mm | Growth [14]: 100% | Growth [15]: 36% | Activity [16]: 0 mm

COc1cc(=O)oc(C)c1-c1ccccc1
Growth [1]: >90% | Growth [2]: 71% | Activity [3]: 6 mm | Growth [4]: 100% | Growth [5]: 47% | Activity [6]: 0 mm | Growth [7]: 51% | Growth [8]: 12% | Activity [9]: 6 mm | Activity [12]: 0 mm | Activity [13]: 0 mm | Growth [14]: 100% | Growth [15]: 67% | Activity [16]: 0 mm

CCC/C=C/c1cc(C)oc(=O)c1
Growth [1]: 100% | Growth [2]: >95% | Activity [3]: 16 mm | Growth [4]: 100% | Growth [5]: 47% | Activity [6]: 16 mm | Growth [7]: 45% | Growth [8]: 5% | Activity [9]: 19 mm | Growth [10]: 100% | Growth [11]: 100% | Activity [12]: 28 mm | Activity [13]: 0 mm | Growth [14]: 100% | Growth [15]: 49% | Activity [16]: 20 mm

Cc1cc(/C=C/c2ccccc2)cc(=O)o1
Growth [1]: 100% | Growth [2]: 100% | Activity [3]: 18 mm | Growth [4]: 100% | Growth [5]: 59% | Activity [6]: 0 mm | Activity [9]: 17 mm | Growth [10]: 100% | Growth [11]: 100% | Activity [12]: 18 mm | Activity [13]: 0 mm | Growth [14]: 100% | Growth [15]: 47% | Activity [16]: 0 mm

COc1cc(=O)oc(C)c1/C=C/c1ccccc1
Growth [1]: 90% | Growth [2]: 71% | Activity [3]: 6 mm | Growth [4]: 100% | Growth [5]: 47% | Activity [6]: 0 mm | Growth [7]: 51% | Growth [8]: 12% | Activity [9]: 6 mm | Activity [12]: 0 mm | Activity [13]: 0 mm | Growth [14]: 100% | Growth [15]: 67% | Activity [16]: 0 mm

CCCCC/C=C/c1c(OC)cc(=O)oc1C
Growth [1]: 95% | Growth [2]: 82% | Activity [3]: 19 mm | Growth [4]: 100% | Growth [5]: 12% | Activity [6]: 12 mm | Growth [7]: 24% | Growth [8]: 7% | Activity [9]: 20 mm | Growth [17]: 94% | Growth [18]: 24% | Growth [10]: 100% | Growth [11]: 100% | Activity [12]: 26 mm | Activity [13]: 12 mm | Growth [14]: 100% | Growth [15]: 33% | Activity [16]: 16 mm

COc1cc(C)oc(=O)c1-c1ccc(C)cc1
Growth [1]: 100% | Growth [2]: >95% | Activity [3]: 16 mm | Growth [4]: 100% | Growth [5]: 58% | Activity [6]: 0 mm | Growth [7]: 60% | Growth [8]: 11% | Activity [9]: 20 mm | Growth [10]: 100% | Growth [11]: 100% | Activity [12]: 0 mm | Activity [13]: 0 mm | Growth [14]: 100% | Growth [15]: 55% | Activity [16]: 0 mm

COc1cc(C)oc(=O)c1-c1ccccc1
Growth [1]: 100% | Growth [2]: >95% | Activity [3]: 6 mm | Growth [4]: 100% | Growth [5]: 63% | Activity [6]: 0 mm | Growth [7]: 60% | Growth [8]: 7.4% | Activity [9]: 0 mm | Growth [10]: 100% | Growth [11]: 100% | Activity [12]: 0 mm | Activity [13]: 0 mm | Growth [14]: 100% | Growth [15]: 75% | Activity [16]: 0 mm

COc1ccc(-c2c(OC)cc(=O)oc2C)cc1
Growth [1]: 90% | Growth [2]: 85% | Activity [3]: 14 mm | Growth [4]: 100% | Growth [5]: 53% | Activity [6]: 11 mm | Growth [7]: 61% | Growth [8]: 11% | Activity [9]: 5 mm | Activity [12]: 18 mm | Activity [13]: 0 mm | Growth [14]: 100% | Growth [15]: 69% | Activity [16]: 13 mm

COc1cc(C)oc(=O)c1-c1ccc(C=O)cc1
Growth [1]: >95% | Growth [2]: 83% | Activity [3]: 6 mm | Growth [4]: 100% | Growth [5]: 65% | Activity [6]: 0 mm | Growth [7]: 60% | Growth [8]: 11% | Activity [9]: 6 mm | Growth [10]: 100% | Growth [11]: 100% | Activity [12]: 0 mm | Activity [13]: 0 mm | Growth [14]: 100% | Growth [15]: 79% | Activity [16]: 0 mm

COc1cc(C)oc(=O)c1-c1cccc([N+](=O)[O-])c1
Growth [1]: 100% | Growth [2]: 100% | Activity [3]: 6 mm | Growth [4]: 100% | Activity [6]: 0 mm | Growth [7]: 60% | Growth [8]: 12% | Activity [9]: 0 mm | Growth [10]: 100% | Growth [11]: 100% | Activity [12]: 0 mm | Activity [13]: 0 mm | Growth [14]: 100% | Activity [16]: 0 mm

COc1cc(C)oc(=O)c1/C=C/c1ccccc1
Growth [1]: 100% | Growth [2]: >95% | Activity [3]: 0 mm | Growth [4]: 100% | Growth [5]: 58% | Activity [6]: 0 mm | Growth [7]: 60% | Growth [8]: 11% | Activity [9]: 0 mm | Growth [10]: 100% | Growth [11]: 100% | Activity [12]: 0 mm | Activity [13]: 0 mm | Growth [14]: 100% | Growth [15]: 92% | Activity [16]: 0 mm
